≈ marks a conversion by molar mass, not a printed value. Read-outs that look alike come from different tables or passages of the source.
Columns and labels:
ANT(4') = ANT(4') (Staphylococcus aureus, UniProt P05057); assay: nucleotidylation of compounds by ANT; format: biochemical, S. aureus; details: initial rate normalized to 1 = 100%; 100 µM compound
tested bacterial strains = assay: organism not typed; format: cell-based
[1] = system: E. coli S30 extracts (E. coli ribosomes); assay: in vitro prokaryotic translation assay; format: biochemical
AAC(6')-Ib' = assay: acetylation of compounds by AAC; format: biochemical; details: for relative activity of AAC(6')-Ib' on compound: initial rate normalized to 1 = 100%, 100 µM compound; for times less prone to deactivation by AAC(6')-Ib' than 1: relative to 1, stated jointly for both AAC(6') enzymes
Procedure, shortened: (§1)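 Acetyltransferase activity followed at 412 nm by Ellman's method, with CoASH release coupled to DTNB (2 mM), at 25 °C. Mix: test compound 100 µM, AcCoA 150 µM, enzyme 0.5 µM. Buffer: 50 mM MES pH 6.6 for AAC(6')/APH(2"), 50 mM Tris pH 7.5 for AAC(6')-Ib'. Read every 30 s for 1 h. Initial rates from first 2–5 min, normalized to parent aminoglycoside; triplicate.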

AAC(6')/APH(2") = AAC(6')/APH(2") (Staphylococcus aureus, UniProt P0A0C1); assay: acetylation of compounds by AAC; format: biochemical; details: for relative activity of AAC(6')/APH(2") (acetyltransferase) on compound: initial rate normalized to 1 = 100%, 100 µM compound; for times less prone to deactivation by AAC(6')/APH(2") than 1: relative to 1, stated jointly for both AAC(6') enzymes
Procedure, shortened: as §1

Tetrahymena ribozyme = details: compared to parent antibiotic 1; cited from earlier work
[2] = biological target: chloramphenicol nitroreductase (CNR) (Haemophilus influenzae, UniProt Q57431); assay: reduction of compounds by CNR; format: biochemical, H. influenzae; details: for relative activity of CNR on compound: initial rate normalized to 3 = 100%, 100 µM compound
[3] = biological target: chloramphenicol phosphotransferase (CPT) (Streptomyces venezuelae, UniProt Q56148); assay: phosphorylation of compounds by CPT; format: biochemical; details: compared to 3
S. aureus ATCC 29213 = assay: MIC determination by double-dilution; format: cell-based, Staphylococcus aureus

Sequence of chloramphenicol nitroreductase (CNR) (Q57431 whole entry): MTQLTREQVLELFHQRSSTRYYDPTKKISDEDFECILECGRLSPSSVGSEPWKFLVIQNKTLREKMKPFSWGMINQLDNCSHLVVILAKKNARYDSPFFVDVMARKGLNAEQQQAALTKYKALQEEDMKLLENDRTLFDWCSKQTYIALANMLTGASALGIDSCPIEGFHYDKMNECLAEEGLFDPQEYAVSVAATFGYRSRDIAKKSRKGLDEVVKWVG
Sequence of AAC(6')/APH(2") (P0A0C1 whole entry): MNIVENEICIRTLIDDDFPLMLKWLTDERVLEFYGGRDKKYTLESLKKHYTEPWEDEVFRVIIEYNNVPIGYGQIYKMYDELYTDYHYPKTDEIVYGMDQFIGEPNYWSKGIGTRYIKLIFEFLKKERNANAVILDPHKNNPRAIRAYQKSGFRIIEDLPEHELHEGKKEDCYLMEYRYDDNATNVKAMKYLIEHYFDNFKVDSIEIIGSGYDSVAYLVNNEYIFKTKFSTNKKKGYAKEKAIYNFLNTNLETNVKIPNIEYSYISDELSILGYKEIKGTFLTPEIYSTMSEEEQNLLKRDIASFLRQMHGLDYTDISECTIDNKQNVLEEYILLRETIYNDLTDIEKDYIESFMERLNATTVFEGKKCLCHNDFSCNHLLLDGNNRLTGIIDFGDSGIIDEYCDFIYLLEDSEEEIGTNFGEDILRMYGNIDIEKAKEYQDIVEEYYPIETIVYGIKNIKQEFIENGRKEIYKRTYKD
Sequence of ANT(4') (P05057 whole entry): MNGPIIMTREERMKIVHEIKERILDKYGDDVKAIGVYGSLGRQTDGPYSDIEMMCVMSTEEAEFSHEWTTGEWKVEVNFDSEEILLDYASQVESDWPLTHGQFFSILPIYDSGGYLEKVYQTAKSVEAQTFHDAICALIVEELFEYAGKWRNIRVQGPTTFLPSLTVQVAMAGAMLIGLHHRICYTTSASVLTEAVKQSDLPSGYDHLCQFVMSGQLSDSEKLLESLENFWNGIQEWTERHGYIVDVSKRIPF
Sequence of chloramphenicol phosphotransferase (CPT) (Q56148 5-178): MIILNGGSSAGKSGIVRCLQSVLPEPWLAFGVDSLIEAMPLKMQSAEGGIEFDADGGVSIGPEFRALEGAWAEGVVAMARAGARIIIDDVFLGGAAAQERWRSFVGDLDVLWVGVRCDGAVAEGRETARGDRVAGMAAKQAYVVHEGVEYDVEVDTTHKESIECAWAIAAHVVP

## NC[C@H]1O[C@H](O[C@H]2[C@H](O)[C@@H](O[C@H]3O[C@H](CO)[C@@H](O)[C@H](N)[C@H]3O)[C@H](N)C[C@@H]2N)[C@H](N)C[C@@H]1O [Compound 1, tobramycin, reference compound]
ANT(4')
  relative activity of ANT(4') on compound: 100%

## NC[C@H]1O[C@H](O[C@H]2[C@H](O)[C@@H](O[C@@H]3O[C@H](CSCCOCCS)[C@@H](O)[C@H](N)[C@H]3O)[C@H](N)C[C@@H]2N)[C@H](N)C[C@@H]1O [Compound 6]
ANT(4')
  relative activity of ANT(4') on compound: 49%

## CCC[C@@H]1C[C@@H](C(=O)N[C@H]([C@H]2O[C@H](SC)[C@H](O)[C@@H](O)[C@H]2O)[C@@H](C)SCCOCCS)N(C)C1 [Compound 9]
Tested bacterial strains; read-out: MIC values against seven of the tested strains
  MIC: 1.2 to 9.4 µg/mL (≈ 2.28 to 17.8 µM)
[1]; relative to 2, less potent
  IC50 fold higher than that of parent antibiotic 2, in vitro translation: at least 5 fold

## CCC[C@@H]1C[C@@H](C(=O)NC([C@H]2O[C@H](SC)[C@H](O)[C@@H](O)[C@H]2O)[C@@H](C)SCCOCCSSCCOCCS[C@H](C)C(NC(=O)[C@@H]2C[C@@H](CCC)CN2C)[C@H]2O[C@H](SC)[C@H](O)[C@@H](O)[C@H]2O)N(C)C1 (stereo partly shown) [Compound 10]
Tested bacterial strains; read-out: MICs against eight of the tested bacterial strains
  MIC: 0.6 to 9.4 µg/mL (≈ 0.571 to 8.94 µM)

## O=C(CSCCOCCS)N[C@H](CO)[C@H](O)c1ccc([N+](=O)[O-])cc1 [Compound 13]
[1]; relative to 3
  fold less potent than parent antibiotic 3 in in vitro translation: ~8 fold

## NC[C@H]1O[C@H](O[C@H]2[C@H](O)[C@@H](O[C@@H]3O[C@H](CSCCOCCSSCCOCCSC[C@H]4O[C@@H](O[C@@H]5[C@@H](O)[C@H](O[C@H]6O[C@H](CN)[C@@H](O)C[C@H]6N)[C@@H](N)C[C@H]5N)[C@H](O)[C@@H](N)[C@@H]4O)[C@@H](O)[C@H](N)[C@H]3O)[C@H](N)C[C@@H]2N)[C@H](N)C[C@@H]1O [Compound 16]
AAC(6')-Ib'
  relative activity of AAC(6')-Ib' on compound: 39%
  times less prone to deactivation by AAC(6')-Ib' than 1: 2.5–5 times
AAC(6')/APH(2")
  relative activity of AAC(6')/APH(2") (acetyltransferase) on compound: 34%
  times less prone to deactivation by AAC(6')/APH(2") than 1: 2.5–5 times
Tetrahymena ribozyme
  inhibition of the activity of the Tetrahymena ribozyme (in words): significantly better inhibitor

## CCC[C@@H]1C[C@@H](C(=O)NC([C@H]2O[C@H](SC)[C@H](O)[C@@H](O)[C@H]2O)[C@@H](C)SCCOCCSSCCOCCSC[C@H]2O[C@@H](O[C@@H]3[C@@H](O)[C@H](O[C@H]4O[C@H](CN)[C@@H](O)C[C@H]4N)[C@@H](N)C[C@H]3N)[C@H](O)[C@@H](N)[C@@H]2O)N(C)C1 (stereo partly shown) [Compound 18]
AAC(6')-Ib'
  relative activity of AAC(6')-Ib' on compound: 20%
  times less prone to deactivation by AAC(6')-Ib' than 1: 2.5–5 times
AAC(6')/APH(2")
  relative activity of AAC(6')/APH(2") (acetyltransferase) on compound: 31%
  times less prone to deactivation by AAC(6')/APH(2") than 1: 2.5–5 times

## NC[C@H]1O[C@H](O[C@H]2[C@H](O)[C@@H](O[C@@H]3O[C@H](CSCCOCCSCC(=O)N[C@H](CO)[C@H](O)c4ccc([N+](=O)[O-])cc4)[C@@H](O)[C@H](N)[C@H]3O)[C@H](N)C[C@@H]2N)[C@H](N)C[C@@H]1O [Compound 20]
AAC(6')-Ib'
  relative activity of AAC(6')-Ib' on compound: 37%

## NC[C@H]1O[C@H](O[C@H]2[C@H](O)[C@@H](O[C@@H]3O[C@H](CSCCOCCSSCCOCCSCC(=O)N[C@H](CO)[C@H](O)c4ccc([N+](=O)[O-])cc4)[C@@H](O)[C@H](N)[C@H]3O)[C@H](N)C[C@@H]2N)[C@H](N)C[C@@H]1O [Compound 22]
AAC(6')-Ib'
  relative activity of AAC(6')-Ib' on compound: 31%
[2]
  relative activity of CNR on compound: 117%
AAC(6')/APH(2")
  relative activity of AAC(6')/APH(2") (acetyltransferase) on compound: 34%

## CCC[C@@H]1C[C@@H](C(=O)NC([C@H]2O[C@H](SC)[C@H](O)[C@@H](O)[C@H]2O)[C@@H](C)SCCOCCSCC(=O)N[C@H](CO)[C@H](O)c2ccc([N+](=O)[O-])cc2)N(C)C1 (stereo partly shown) [Compound 23]
[2]
  relative activity of CNR on compound: 133%

## CCC[C@@H]1C[C@@H](C(=O)NC([C@H]2O[C@H](SC)[C@H](O)[C@@H](O)[C@H]2O)[C@@H](C)SCCOCCSSCCOCCSCC(=O)N[C@@H](CO)[C@H](O)c2ccc([N+](=O)[O-])cc2)N(C)C1 (stereo partly shown) [Compound 24]
[2]
  relative activity of CNR on compound: 174%

## O=C(CSCCOCCSCC(=O)N[C@H](CO)[C@H](O)c1ccc([N+](=O)[O-])cc1)N[C@H](CO)[C@H](O)c1ccc([N+](=O)[O-])cc1 [Compound 25]
[3]
  substrate quality for CPT (in words): poor substrate
[2]; compared to 3
  substrate quality for CNR (in words): poor substrate

## O=C(CSCCOCCSSCCOCCSCC(=O)N[C@H](CO)[C@H](O)c1ccc([N+](=O)[O-])cc1)N[C@H](CO)[C@H](O)c1ccc([N+](=O)[O-])cc1 [Compound 26]
[2]
  relative activity of CNR on compound: 220%
S. aureus ATCC 29213
  fold more potent than 3 (MIC): approximately 16 fold

Reference: paper PMC3823688 (Journal of medicinal chemistry, 2013)
